Screens deposited in PubChem by Johns Hopkins Ion Channel Center.
In the library only some 2.3% were active in any assay of this set; here they are far more common.
TRPC4 potent: positive allosteric modulators of TRPC4, primary screen, cell-based, mouse TRPC4beta, HEK293 mu-opioid, Fluo-4 calcium | AID 2227, 2009 | DAMGO EC20, Fluo-4 Ca2+ flux; active compounds read high | Short transient receptor potential channel 4 (Mus musculus), Q9QUQ5 | 0.42% of 310,000 active | B-score at 10 µM;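 active = B-score of calcium response area above 5 SD of library B-scores, with initial fluorescence ratio within 5 SD of library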
Target sequence (Q9QUQ5 whole entry, looked up): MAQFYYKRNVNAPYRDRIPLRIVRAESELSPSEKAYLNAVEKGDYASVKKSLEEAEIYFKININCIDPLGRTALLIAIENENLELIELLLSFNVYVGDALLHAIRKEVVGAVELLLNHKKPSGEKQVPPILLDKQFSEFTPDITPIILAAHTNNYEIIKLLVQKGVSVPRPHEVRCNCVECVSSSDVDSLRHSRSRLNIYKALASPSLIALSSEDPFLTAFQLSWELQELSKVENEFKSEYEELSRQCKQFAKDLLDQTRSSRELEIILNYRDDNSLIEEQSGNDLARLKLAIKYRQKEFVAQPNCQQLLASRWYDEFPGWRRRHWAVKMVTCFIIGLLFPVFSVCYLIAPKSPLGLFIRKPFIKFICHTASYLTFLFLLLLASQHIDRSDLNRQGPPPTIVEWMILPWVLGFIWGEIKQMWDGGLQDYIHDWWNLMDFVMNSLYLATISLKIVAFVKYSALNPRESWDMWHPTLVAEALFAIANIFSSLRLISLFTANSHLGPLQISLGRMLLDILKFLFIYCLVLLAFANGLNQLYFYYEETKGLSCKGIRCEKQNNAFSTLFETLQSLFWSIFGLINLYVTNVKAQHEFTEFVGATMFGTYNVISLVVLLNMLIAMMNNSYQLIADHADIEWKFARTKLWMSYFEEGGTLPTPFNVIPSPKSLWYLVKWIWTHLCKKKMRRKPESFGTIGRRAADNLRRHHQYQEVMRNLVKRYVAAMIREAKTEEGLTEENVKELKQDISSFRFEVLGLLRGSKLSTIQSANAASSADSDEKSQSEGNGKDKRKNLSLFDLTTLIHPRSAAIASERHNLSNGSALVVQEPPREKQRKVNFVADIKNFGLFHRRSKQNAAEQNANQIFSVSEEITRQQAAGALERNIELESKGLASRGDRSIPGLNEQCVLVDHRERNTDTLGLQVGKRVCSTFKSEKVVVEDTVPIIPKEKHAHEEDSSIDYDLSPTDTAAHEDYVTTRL
TRPC6 act: mouse TRPC6 channel activators, primary screen, cell-based, HEK293, membrane potential dye; B-score at 10 µM; Short transient receptor potential channel 6 (Mus musculus), Q61143; HEK293-TRPC6 membrane potential dye fluorescence; active compounds read high; 0.13% of 310,000 active;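 active = B-score of the integrated fluorescence ratio above library mean plus 3 SD, and starting fluorescence ratio within library mean plus 5 SD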;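 also: higher score means more depolarization so channel activation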
TRPC4 agonist: activators of mouse TRPC4 channel, primary screen, Fluo4 calcium, HEK293 TRPC4beta/mu-opioid cells. Short transient receptor potential channel 4 (Mus musculus), Q9QUQ5. Fluo4 calcium fluorescence; active compounds read high. B-score at 10 µM. 0.49% of 310,000 active;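 active = B-score above 5 SD of library B-scores, and initial fluorescence ratio not above library mean plus 5 SD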;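 also: positive B-score marks a calcium rise read as TRPC4 activation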
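Assay system – TRPC4beta and mu-opioid receptor HEK293 stable cells · Measured by – Fluo4 fluorescence, kinetic · Schedule – dye loading 45 min room temperature, 110 s kinetic read · Read-out – B-scored integrated calcium fluorescence ratio · Controls – buffer and maximal DAMGO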
TRPC4 inh: inhibitors of mouse TRPC4 channel, primary screen, Fluo4 calcium, HEK293 TRPC4beta/mu-opioid cells; DAMGO-evoked Fluo4 calcium flux; active compounds read low; 0.39% of 300,000 active; B-score at 10 µM;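 active = B-score over 3 SD under the library average, no early fluorescence shift, positive overall ratio signal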
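test system = HEK293 cells with stable TRPC4beta plus mu-opioid receptor expression | detection = Fluo4 Ca2+ flux fluorescence | read-out = integrated fluorescence ratio relative to baseline, converted to per-well B score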
TRPC6 inhibitor: mouse TRPC6 channel inhibitors, primary screen, cell-based, HEK293, membrane potential dye. Short transient receptor potential channel 6 (Mus musculus), Q61143. B-score at 10 µM. ACh-evoked depolarization; active compounds read low. 1.1% of 310,000 active. AID 2553, 2010;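 active = B-score under library mean minus 3 SD, initial fluorescence not abnormally high, positive integrated signal ratio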;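 also: B-score derived from integrated fluorescence ratio over the kinetic read; more negative B-score means stronger inhibition of depolarization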
TRPC4 sel inh 2: second check of whether TRPC6 inhibitors also affect mouse TRPC4 | shares compounds with TRPC6 inhibitor | HEK293 TRPC4/MOR, membrane potential dye fluorescence; channel activated by saturating DAMGO dose | inhibition, % at 10 µM | 42% of 920 active | AID 2776;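 active = compounds whose fluorescence signal differed from control wells by over 3 SD, either direction, in both duplicate plates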
TRPC4 spec: mouse TRPC4 modulation by TRPC6 hits, confirmation, selectivity assay for TRPC6 inhibitor project, cell-based, HEK293 TRPC4/mu-opioid, membrane potential dye | activity change, negative = inhibition, % at 10 µM | 61% of 920 active | shares compounds with TRPC6 inhibitor | AID 2777, 2010 | membrane potential fluorescence;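 active = rise or fall in signal beyond 3 SD of buffer-only wells in both replicate plates, either sign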;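 also: integrated kinetic ratio of fluorescence range over baseline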
HEK293 MPD ctr 2-1: nonspecific membrane potential effects, parental HEK293, confirmation, counter-screen for TRPC6 inhibitor project, cell-based, second counter screen; parental HEK293 membrane potential dye fluorescence; maximal acetylcholine challenge after compound addition; shares compounds with TRPC6 inhibitor; 31% of 920 active; AID 2779, 2010; signal change vs control, % at 10 µM;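 active = membrane potential signal moving either way by over 3 SD of the maximum-effect control, in both duplicate plates, meaning non-specific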
HEK293 MPD ctr-1: membrane potential modulation in parental HEK293, confirmation, counter-screen for TRPC6 inhibitor project, cell-based. 60% of 920 active. membrane potential signal change, % at 10 µM. AID 2780, 2010. parental HEK293 membrane potential dye fluorescence. shares compounds with TRPC6 inhibitor;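 active = membrane potential signal shifting up or down by more than 3 SD of buffer-only wells, on both duplicate plates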
HEK293 MPD ctr-2: parental HEK293 membrane potential modulation, confirmation, counter-screen for TRPC6 modulator project, cell-based | 51% of 2,400 active | membrane potential signal change, % at 10 µM | shares compounds with TRPC6 inhibitor | membrane potential dye fluorescence | AID 488924, 2010;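 active = membrane potential signal moves up or down beyond 5 SD from buffer-only wells, on both duplicate plates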
HEK293 MPD ctr 2-2: second counter-screen for TRPC6 modulators: effect in parental HEK293 cells. shares compounds with TRPC6 inhibitor. membrane potential dye fluorescence; after compound, maximal acetylcholine stimulation. inhibition, % at 10 µM. 14% of 2,400 active;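 active = membrane potential signal drops by more than 5 SD from the mean control signal, in both duplicate plates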
TRPC4/MOR mod: TRPC4 modulation by TRPC6 hit compounds, confirmation, selectivity assay for TRPC6 modulator project, cell-based, HEK293 TRPC4/mu-opioid, membrane potential dye, mouse; AID 488927, 2010; membrane potential fluorescence; shares compounds with TRPC6 inhibitor; percent change from control (negative = decrease, positive = increase), % at 10 µM; 69% of 2,400 active;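 active = membrane potential signal moved up or down beyond 5 SD of buffer control wells, in both duplicate plates, actives on both sides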
TRPC4/MOR inh 2: mouse TRPC4 off-target activity of TRPC6 modulators, second screen | 55% of 2,400 active | AID 488928 | inhibition, % at 10 µM | shares compounds with TRPC6 inhibitor | HEK293 TRPC4/mu-opioid, membrane potential dye fluorescence; stimulated with maximal-effect DAMGO;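 active = drop in membrane potential signal beyond 5 SD of the control wells in both duplicate plates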;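 also: TRPC4 counter screen for TRPC6 hits run under conditions tuned for TRPC6 not TRPC4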
TRPC6 block conf: mouse TRPC6 channel inhibitors, confirmation, HEK293 cells, membrane potential dye, duplicate. shares compounds with TRPC6 inhibitor. 43% of 3,300 active. inhibition, % at 10 µM. ACh-evoked depolarization. AID 488960, 2010;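 active = fluorescence ratio falls more than 5 SD below the full-stimulation control mean, in both duplicate runs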;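 also: integrated fluorescence ratio of peak minus minimum over baseline after agonist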
TRPC6 act conf: mouse TRPC6 channel activators, confirmation, HEK293 cells, membrane potential dye, duplicate. shares compounds with TRPC6 inhibitor. 11% of 2,800 active. activation, % at 10 µM. HEK293-TRPC6 membrane potential dye fluorescence, FDSS;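 active = ratio signal rise beyond 5 SD above unstimulated control wells' mean, seen in both duplicate runs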
Numbers stand for hits; – = inactive; · = no result given; + = active, no number.

SMILES	TRPC4 potent	TRPC6 act	TRPC4 agonist	TRPC4 inh	TRPC6 inhibitor	HEK293 MPD ctr-2	HEK293 MPD ctr 2-2	TRPC4/MOR mod	TRPC4/MOR inh 2	TRPC6 block conf	TRPC6 act conf	others
Cc1[nH]n(-c2ccccc2)c(=O)c1N=Nc1ccc2c(c1)OCCO2	–	–	–	–	–	·	·	·	·	·	·
O=C(c1ccco1)N1CCN(C(=O)c2ccccc2OC(=O)C23CC4CC(CC(C4)C2)C3)CC1	–	–	–	–	–	·	·	·	·	·	·
Cn1c(-c2ccc3c(c2)OCO3)cnc1NCc1ccccc1	–	–	–	–	-5.8	–	–	–	56%	36%	–
CCN1CCN(c2nc(-c3cccnc3)nc3ccccc23)CC1	–	–	–	–	-8.2	-356%	–	-58%	62%	58%	–
CN1CCN(c2nc(-c3cccnc3)nc3ccccc23)CC1	–	–	–	–	-8.1	-320%	69%	-57%	66%	56%	–
CCN(CC)C(=O)c1cc2sc3ccccc3c2s1	–	–	–	–	–	·	·	·	·	·	·
CCC1CCCCN1C(=O)CN1C(=O)c2ccccc2S1(=O)=O (stereo not drawn)	–	–	–	–	–	·	·	·	·	·	·
CCOCCN1CCN(C2c3ccccc3CSc3ccccc32)CC1 (stereo not drawn)	–	–	–	–	-8.3	·	·	·	·	–	·	TRPC4 sel inh 2=72%;TRPC4 spec=18%;HEK293 MPD ctr 2-1=–;HEK293 MPD ctr-1=9.5%
CN(C)C(=O)c1c2c(nc3ccccc13)-c1ccccc1CC2	–	–	–	–	-5.7	–	–	–	–	–	–
Cc1ccc2nc3ccc(N4CCCC4)nn3c(=O)c2c1	–	–	–	–	-6.88	·	·	·	·	–	–	TRPC4 sel inh 2=–;TRPC4 spec=-24.8%;HEK293 MPD ctr 2-1=41.5%;HEK293 MPD ctr-1=-324.5%
COc1cc(C(CCN2CCCC(C)C2)c2c(OC)cc(OC)c3c(-c4ccccc4)cc(=O)oc23)cc(OC)c1OC (stereo not drawn)	–	–	–	–	-7.8	·	·	·	·	–	–	TRPC4 sel inh 2=44%;TRPC4 spec=-11%;HEK293 MPD ctr 2-1=–;HEK293 MPD ctr-1=–
COc1cc2c(cc1OC)C(c1ccc(Cl)cc1)=NCC2	–	–	–	–	-6.21	-275.0%	–	-40.5%	51.5%	44.0%	–
CCN(CC)C(=O)CSc1nc(O)c(Cc2ccccc2)c(=O)n1-c1ccccc1C	–	–	–	–	–	·	·	·	·	·	·
CCOC(=O)c1cnc2ccc(C)cc2c1NCCO	–	–	–	–	-8.2	·	·	·	·	–	–	TRPC4 sel inh 2=–;TRPC4 spec=-12%;HEK293 MPD ctr 2-1=6.5%;HEK293 MPD ctr-1=-279%
Oc1ccccc1-c1cc(C(F)(F)C(F)F)[nH]n1	–	–	–	–	–	·	·	·	·	·	·
Cc1cccn2c(=O)c3cc(C(=O)NCc4ccco4)c(=N)n(C(C)C)c3nc12	–	–	–	–	-8.1	·	·	·	·	–	–	TRPC4 sel inh 2=–;TRPC4 spec=-31%;HEK293 MPD ctr 2-1=–;HEK293 MPD ctr-1=-446%
O=C(CCCN1C(=O)C2CC=CCC2C1=O)Nc1ccccc1F (stereo not drawn)	–	–	–	–	–	·	·	·	·	·	·
CC1=CC(C)(C)N(C(=O)CNC2CCCCC2)c2cc(C)ccc21	–	–	–	–	-5.6	126%	–	36%	58%	50%	–
Cc1ccc(S(=O)(=O)/C(C#N)=C/c2c(N3CCN(C)CC3)nc3c(C)cccn3c2=O)cc1	–	–	–	–	-6.8	–	–	-17%	83%	–	–
CC(=O)Nc1ccc(NC(=O)C(C)OC(=O)CCCN2C(=O)c3cccc4cccc(c34)C2=O)cc1 (stereo not drawn)	–	–	–	–	–	·	·	·	·	·	·
O=C(Nc1cccc(-n2cnnn2)c1)c1ccc(Cl)cc1Cl	–	–	–	–	–	·	·	·	·	·	·
COc1cc(NC(=O)CC2NCCNC2=O)cc(OC)c1 (stereo not drawn)	–	–	–	–	-6.1	–	–	–	–	–	–
COc1cc(CNCCc2ccc(S(N)(=O)=O)cc2)ccc1OCC(=O)NC1CCCCC1	–	12	47	–	-12	–	–	–	–	–	–
CCCCN(CC)CCCNC(=S)Nc1ccc2nc(N3CCN(C)CC3)cc(C)c2c1	–	–	–	–	–	·	·	·	·	·	·
Cc1cc(C)nc(Nc2nc(C)c3cc4c(cc3n2)OCO4)n1	–	–	–	–	-6.8	·	·	·	·	–	–	TRPC4 sel inh 2=–;TRPC4 spec=9.0%;HEK293 MPD ctr 2-1=-138%;HEK293 MPD ctr-1=8.5%
O=C(NC1CCCCC1)N1CCCC(c2nc(-c3cccs3)no2)C1 (stereo not drawn)	–	–	–	–	–	·	·	·	·	·	·
Cn1c(-c2ccc3c(c2)OCO3)cnc1NCc1ccccc1Cl	–	–	–	–	-5.3	–	–	–	68%	–	–
